Results gathered from unrelated publications.
Protocols differ between the studies behind these lines.
VHL: von Hippel-Lindau disease tumor suppressor (VHL, Homo sapiens, UniProt P40337)
Pah: Phenylalanine-4-hydroxylase (Pah, Rattus norvegicus, UniProt P04176)

Structure (SMILES) | target | observed | method | pH | setting | Kd
Cc1ncsc1-c1ccc(CNC(=O)[C@@H]2C[C@@H](O)CN2C(=O)[C@@H](NC(=O)C2(F)CC2)C(C)(C)C)c(OCCOc2ccc(CN3CCN(c4cc(-c5ccccc5O)nnc4N)CC3)cc2)c1 | VHL | binding | SPR | – | – | 0.25 µM
Cc1cnc(-c2ccc(-c3ccc(NC(=O)Nc4c(F)cc(F)cc4F)cc3F)c3c2C(=O)NC3)[nH]1 | Serine/threonine-protein kinase 24 (STK24, Homo sapiens, UniProt Q9Y6E0) | binding | competition with immobilised ligand | – | – | 0.024 µM
Cc1cc2nc3c(=O)[nH]c(=O)nc-3n(C[C@H](O)[C@H](O)[C@H](O)COP(=O)(O)OP(=O)(O)OC[C@H]3O[C@@H](n4cnc5c(N)ncnc54)[C@H](O)[C@@H]3O)c2cc1C | Nuclear receptor coactivator 3 (Homo sapiens, UniProt Q9Y6Q9) | binding | – | – | lysate | 0.015 µM
COCCOc1cc(-c2scnc2C)ccc1CNC(=O)[C@@H]1C[C@@H](O)CN1C(=O)[C@@H](NC(=O)C1(F)CC1)C(C)(C)C | VHL | binding | SPR | – | – | 0.062 µM
CCCC[C@H](N)C(=O)O | Pah | binding | fluorescence | pH 7.5 | – | 17000 µM
CC(C)[C@H](N)c1nc2cc(-c3ccncc3F)sc2c(=O)[nH]1 | Cell division cycle 7-related protein kinase (CDC7, Homo sapiens, UniProt O00311) | binding | MST | – | – | 0.00032 µM
Nc1ncnc2c1ncn2[C@@H]1O[C@H](CSCC[C@H](N)C(=O)O)[C@@H](O)[C@H]1O | mdh (Escherichia coli, UniProt P61889, del14-14/del9-10/V5N) | binding | ITC | – | – | 13.3 µM
Cc1cc(Nc2cc3ncccc3c(N[C@@H]3C[C@H]4CC[C@@H](C3)N4CCC#N)n2)n[nH]1 | Cyclin-dependent kinase 4, with cyclin D3 (CDK4, Homo sapiens, UniProt P11802) | binding | competition with immobilised ligand | – | – | 0.028 µM
Nc1ncnc2c1ncn2[C@@H]1O[C@H](COP(=O)(O)O)[C@@H](OP(=O)(O)O)[C@H]1O | Sulfotransferase 2A1 (SULT2A1, Homo sapiens, UniProt Q06520) | binding | fluorescence | – | – | 0.55 µM
N[C@H](Cc1ccccc1)C(=O)O | Pah | binding | fluorescence | pH 7.5 | – | 8400 µM
Cc1ncsc1-c1ccc(CNC(=O)[C@@H]2C[C@@H](O)CN2C(=O)[C@@H](NC(=O)C2(F)CC2)C(C)(C)C)c(OCCOCCOCCN2CCN(c3cc(-c4ccccc4O)nnc3N)CC2)c1 | VHL | binding | SPR | – | – | 0.098 µM
CCCN1CCN(c2ccc(-c3cncc(Cl)c3N3CCC4(CCNC4=O)CC3)cc2)CC1 | Serine/threonine-protein kinase MRCK beta (CDC42BPB, Homo sapiens, UniProt Q9Y5S2) | cell-free assay | – | – | lysate | 4.03 µM
CSCC[C@H](N)C(=O)O | Pah | binding | fluorescence | pH 7.5 | – | 24000 µM
